Assay results taken from ChEMBL document CHEMBL1141213, “Lysosomotropism of basic cathepsin K inhibitors contributes to increased cellular potencies against off-target cathepsins and reduced functional selectivity” (J Med Chem, 2005).

Legend:
[1] = Dissociation constant, pKa of the compound; type: physicochemical
A20 = assay: Effect of compound on antigen presentation in mouse A20 cells transfected with PC-specific mIgM by IL-2 secretion; type: functional, cell-based
Outline: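 A20 cells transfected with PC-specific mIgM (1×10^5) preincubated with compound 60 min at 37 °C in RPMI 1640 with 10% FBS, glutamine and β-mercaptoethanol. DO.11.10 T cells (1×10^5) and PC-OVA antigen (30 μg/mL) added, then incubated overnight. IL-2 secreted into medium measured by ELISA. IC50 taken against DMSO as the no-inhibition control; at least duplicate experiments.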

Cathepsin B [2] = target: T1, Cathepsin B (Homo sapiens, UniProt P07858); assay: Inhibitory activity against human cathepsin B
Cathepsin S [3] = target: T2, Cathepsin S (Mus musculus, UniProt O70370); assay: Inhibitory activity against mouse cathepsin S
T2 sequence (O70370 whole entry): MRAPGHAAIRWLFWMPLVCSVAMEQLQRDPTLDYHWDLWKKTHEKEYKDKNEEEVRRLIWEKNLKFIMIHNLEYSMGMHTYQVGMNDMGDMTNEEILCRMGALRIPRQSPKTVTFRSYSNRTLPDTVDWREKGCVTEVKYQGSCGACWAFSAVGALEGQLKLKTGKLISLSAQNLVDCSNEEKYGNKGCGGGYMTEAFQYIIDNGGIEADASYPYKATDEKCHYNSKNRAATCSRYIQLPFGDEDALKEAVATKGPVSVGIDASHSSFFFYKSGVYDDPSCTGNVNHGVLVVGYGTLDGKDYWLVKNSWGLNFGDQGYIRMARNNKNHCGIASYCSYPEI

Cathepsin K [4] = target: Cathepsin K (Homo sapiens, UniProt P43235); assay: Inhibitory activity against humanized rabbit cathepsin K; set-up: species or system Oryctolagus cuniculus
Osteoclast = assay: Effect of compound on degradation of collagen in osteoclast bone resorption assay; type: functional, cell-based; conditions: Oryctolagus cuniculus
Cathepsin S [5] = target: T3, Cathepsin S (Homo sapiens, UniProt P25774); assay: Inhibitory activity against human cathepsin S expressed in ramos cells; type: cell-based
T3 sequence (P25774 whole entry): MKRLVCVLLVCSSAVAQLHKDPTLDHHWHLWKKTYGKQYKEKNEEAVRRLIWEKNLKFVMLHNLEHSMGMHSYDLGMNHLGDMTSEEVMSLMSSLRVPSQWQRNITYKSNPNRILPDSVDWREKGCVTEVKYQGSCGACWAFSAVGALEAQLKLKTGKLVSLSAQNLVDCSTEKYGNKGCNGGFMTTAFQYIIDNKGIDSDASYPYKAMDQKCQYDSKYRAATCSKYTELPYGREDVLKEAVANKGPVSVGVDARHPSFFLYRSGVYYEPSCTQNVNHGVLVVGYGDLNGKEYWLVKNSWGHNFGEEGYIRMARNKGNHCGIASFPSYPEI

Procathepsin L [6] = target: T4, Procathepsin L (Homo sapiens, UniProt P07711); assay: Inhibitory activity against human cathepsin L
T4 sequence (P07711 whole entry): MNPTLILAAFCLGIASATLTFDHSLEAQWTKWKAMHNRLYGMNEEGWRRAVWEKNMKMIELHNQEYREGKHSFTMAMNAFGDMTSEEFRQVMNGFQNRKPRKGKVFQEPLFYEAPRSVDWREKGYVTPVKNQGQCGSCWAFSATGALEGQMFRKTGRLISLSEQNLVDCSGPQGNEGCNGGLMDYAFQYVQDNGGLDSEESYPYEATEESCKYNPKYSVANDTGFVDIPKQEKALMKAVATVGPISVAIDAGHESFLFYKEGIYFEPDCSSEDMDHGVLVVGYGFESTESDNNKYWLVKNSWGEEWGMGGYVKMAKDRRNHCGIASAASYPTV

[7] = Partition co-efficient, logP of the compound; type: physicochemical; conditions: octanol/water
Procathepsin L [8] = target: T4, Procathepsin L; assay: Inhibitory activity against human cathepsin L expressed in HepG2 cells; type: cell-based
Cathepsin S [9] = target: T3, Cathepsin S; assay: Inhibitory activity against human cathepsin S
Cathepsin S [10] = target: T2, Cathepsin S; assay: Inhibitory activity against mouse cathepsin S in mouse splenocytes; type: cell-based
Outline: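 Splenocytes from 8–10-week C57Bl/6 mouse spleens, red cells lysed in NH4Cl buffer, suspended at 2.5×10^7 cells/mL in RPMI/HEPES pH 7. Preincubated with compound 60 min at 37 °C, then iodinated probe BIL-DMK (1 nM) added for 20 min.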

Cathepsin K [11] = target: T5, Cathepsin K (Oryctolagus cuniculus, UniProt P43236); assay: Inhibitory activity against rabbit cathepsin K
T5 sequence (P43236 whole entry): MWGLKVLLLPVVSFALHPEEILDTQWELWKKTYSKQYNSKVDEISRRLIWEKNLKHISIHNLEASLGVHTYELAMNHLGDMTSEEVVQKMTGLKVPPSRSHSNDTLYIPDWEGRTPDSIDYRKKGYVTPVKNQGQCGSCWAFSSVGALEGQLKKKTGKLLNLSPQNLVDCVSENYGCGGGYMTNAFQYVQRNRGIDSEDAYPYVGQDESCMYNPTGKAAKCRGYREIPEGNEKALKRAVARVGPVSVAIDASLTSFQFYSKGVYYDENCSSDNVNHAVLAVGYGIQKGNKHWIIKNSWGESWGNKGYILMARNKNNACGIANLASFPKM

Cathepsin B [12] = target: T1, Cathepsin B; assay: Inhibitory activity against human cathepsin B expressed in HepG2 cells; type: cell-based
[13] = Volume of distribution in rat administered with 5 mg/kg, iv; type: ADME, organism-based; set-up: dose 5 mg/kg, route intravenous; conditions: in vivo, read-out: Vdss
Rattus norvegicus [14] = assay: Plasma concentration in rat at 5 mg/kg, iv; type: ADME, organism-based; set-up: dose 5 mg/kg, route intravenous; conditions: in vivo
Outline: (§1)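 Rats dosed 10 mg/kg po or 5 mg/kg iv; tissues and plasma taken 2 h after dosing. Tissue weighed, homogenized in 2 volumes water, then 3 volumes acetonitrile with internal standard, homogenized again and centrifuged. Supernatant quantified by LC-MS/MS against a standard curve from spiked rat plasma.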

Rattus norvegicus [15] = assay: Plasma concentration in rat at 10 mg/kg, po; type: ADME, organism-based; set-up: dose 10 mg/kg, route oral; conditions: in vivo; outline: as §1
Rattus norvegicus [16] = assay: Volume of distribution in rat administered with 10 mg/kg, po; type: ADME, organism-based; set-up: dose 10 mg/kg, route oral; conditions: in vivo

pKa [1]	IC50 (A20) [µM]	IC50 (Cathepsin B [2]) [µM]	IC50 (Cathepsin S [3]) [µM]	IC50 (Cathepsin K [4]) [µM]	IC50 (Osteoclast) [µM]	IC50 (Cathepsin S [5]) [µM]	IC50 (Procathepsin L [6]) [µM]	logP [7]	IC50 (Procathepsin L [8]) [µM]	IC50 (Cathepsin S [9]) [µM]	IC50 (Cathepsin S [10]) [µM]	IC50 (Cathepsin K [11]) [µM]	IC50 (Cathepsin B [12]) [µM]	Vd [13] [L/kg]	concentration (Rattus norvegicus [14]) [µM]	concentration (Rattus norvegicus [15]) [µM]	Vdss (Rattus norvegicus [16]) [L/kg]	SMILES
8.77	8.6	86	34.1	0.0078	0.149	1.34	2.6	3.46	0.32	20	0.74	0.033	4.4					CC(C)C[C@@H](C(=O)NCC#N)c1cccc(-c2ccc(N3CCNCC3)cc2)c1
6.84	> 100		33					2.9			> 10							CN1CCN(c2nc(-c3ccc(C(=O)NC4(C(=O)NCC(F)(F)F)CCCCC4)cc3)cs2)CC1
	> 100	4.2	8.5	0.0023	0.041	> 10	24		> 10	27	6.7	0.0095	2.9					N#CCNC(=O)C1(NC(=O)c2ccc(-c3csc(N4CCOCC4)n3)cc2)CCCCC1
	> 100	15.4	4.5	0.019	0.58	4.8	32	0.98	> 10	52	8.5	0.072	4.4	1.9	0.17			N#CCNC(=O)C1(NC(=O)c2ccc(N3CCOCC3)cc2)CCCCC1
	1.22	19	0.013	1.03		0.01	0.055		0.23	0.0053	0.04		0.94					N#CCNC(=O)[C@H](CC1CCCCC1)NC(=O)c1ccccc1
7.01	6.2	1.1	5.4	0.00025		0.79	6.3	2.3	0.34	47	0.318	0.0005	0.017			2.4	11	CN1CCN(c2nc(-c3ccc(C(=O)NC4(C(=O)NCC#N)CCCCC4)cc3)cs2)CC1
7.76	6.18	4.8	6.35			2.9	0.503	1.81	0.048	65	0.48		0.061				4.7	CCCN1CCN(c2ccc(C(=O)NC3(C(=O)NCC#N)CCCCC3)cc2)CC1 [BALICATIB]
